Experimental data taken from ChEMBL document CHEMBL4038313, “Expanding the Antiviral Spectrum of 3-Fluoro-2-(phosphonomethoxy)propyl Acyclic Nucleoside Phosphonates: Diamyl Aspartate Amidate Prodrugs” (J Med Chem, 2017).

Key:
[1] = tested on: Human immunodeficiency virus 2; test: Antiviral activity against HIV-2 infected in human MT4 cells measured on day 5 post-infection by trypan blue dye staining-based method; type: functional, cell-based; settings: Human immunodeficiency virus 2, MT4, 120 h
[2] = tested on: Human immunodeficiency virus 1; test: Antiviral activity against HIV-1 infected in human MT4 cells measured on day 5 post-infection by trypan blue dye staining-based method; type: functional, cell-based; settings: Human immunodeficiency virus 1, MT4, 120 h
[3] = Selectivity index, ratio of CC50 for human TZM-bl cells to EC50 for CCR5 tropic HIV1 BaL infected in human TZM-bl cells; type: toxicity, cell-based; settings: read-out: Ratio CC50/EC50
[4] = tested on: Human immunodeficiency virus 1; test: Antiviral activity against tenofovir-resistant CXCR4-tropic HIV-1 NL4-3 harboring reverse transcriptase K65R mutant infected in human MT4 cells assessed as inhibition of viral replication inhibition of virus-induced cytopathic effect after 6 days by XTT dye based assay; type: functional, cell-based; settings: Human immunodeficiency virus 1, NL4-3, MT4, 144 h
Procedure, shortened: (§1)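 MT-4 cells, 1 × 10^4 per well, given compound dilutions and wild-type NL4-3 or K65R NL4-3. Virus titred to give 85–95% cell killing at day 6. Incubated 6 days at 37 °C, 5% CO2. Viability read by XTT at 450/650 nm. EC50 from CPE reduction and toxicity from uninfected drug wells, by four-parameter fit. Fold change is K65R EC50 over wild-type EC50.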

[5] = tested on: Human immunodeficiency virus 1; test: Antiviral activity against CXCR4-tropic HIV-1 NL4-3 infected in human TZM-bl cells assessed as inhibition of virus-induced cytopathic effect preincubated with cells for 30 mins followed by viral infection measured after 48 hrs in presence of p-24 HIV-1 Ag by luciferase reporter gene assay; type: functional, cell-based; settings: Human immunodeficiency virus 1, NL4-3, TZM-bl
Procedure, shortened: (§2)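 TZM-bl cells, 1 × 10^4 per well in DMEM with 10% FBS and 10 mM […], incubated 30 min at 37 °C with compound. Then HIV-1 NL4.3 (X4) or BaL (R5) added at 100 pg p24 Ag per well. After 48 h, cells lysed with luciferase substrate. Tat-induced luminescence read after 10 min dark incubation as a measure of replication.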

Human betaherpesvirus 5 [6] = test: Antiviral activity against Human cytomegalovirus AD169 infected in HEL cells assessed as inhibition of virus-induced cytopathic effect; type: functional, cell-based; settings: Human betaherpesvirus 5, AD169, HEL
Procedure, shortened: (§3)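 HEL fibroblast monolayers inoculated with 100 CCID50 HCMV (AD-169, Davis) or 20 PFU VZV (TK+ Oka, TK− 07-1). Adsorbed 1–2 h, inoculum removed, then incubated with compound dilutions. HCMV cytopathicity or VZV plaques scored once untreated infected controls reached completion. EC50 is 50% reduction. SI is CC50/EC50, and the potency ratio is the ratio of EC50s.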

[7] = tested on: Human immunodeficiency virus 1; test: Selectivity ratio of EC50 for tenofovir-resistant CXCR4-tropic HIV-1 NL4-3 harboring reverse transcriptase K65R mutant infected in human MT4 cells to EC50 for CXCR4-tropic HIV-1 NL4-3 infected in human MT4 cells; type: functional; procedure, shortened: as §1
[8] = Cytotoxicity against human MT4 cells assessed as reduction in cell viability after 6 days by XTT tetrazolium dye-based assay; procedure, shortened: as §1
[9] = Half life in human liver microsomes at 0.1 uM in presence of NADPH by HPLC-MS/MS method; type: ADME, microsome
Procedure, shortened: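 Pooled human liver microsomes preincubated 10 min at 37 °C with an NADPH-regenerating system (1 mM NADP, 5 mM G6P, G6PDH) in pH 7.4 phosphate with 3 mM MgCl2 and 1 mM EDTA. Compound added at final 0.1 μM and sampled at 0–60 min into acetonitrile/methanol. Analysed by HPLC-MS/MS, mean of two experiments.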

[10] = Cytotoxicity against human PHA-stimulated PBMC assessed as cell viability by tetrazolium dye assay; type: cell-based
[11] = tested on: Human immunodeficiency virus 1; test: Antiviral activity against CXCR4-tropic HIV-1 NL4-3 infected in human MT4 cells assessed as inhibition of virus-induced cytopathic effect after 6 days by XTT dye based assay; type: functional, cell-based; settings: Human immunodeficiency virus 1, NL4-3, MT4, 144 h; procedure, shortened: as §1
[12] = Cytotoxicity against human HepG2.2.15 cells assessed as cell viability by tetrazolium dye uptake assay; type: cell-based, HepG2 2.2.15
Procedure, shortened: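 HepG2.2.15 cells (two integrated copies of HBV ayw1 genome) were seeded at 1.5 × 10^4 cells/well in DMEM with 2% FBS, 380 μg/mL G418, glutamine, antibiotics and nonessential amino acids. After 16−24 h, medium with various compound concentrations was added in triplicate and renewed on day 3. After 6 days of treatment, viability was read by MTS uptake and CC50 was calculated.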

[13] = Selectivity index, ratio of CC50 for human HEL cells to EC50 for HCMV Davis strain; procedure, shortened: as §3
[14] = tested on: Human immunodeficiency virus 1; test: (§4) Antiviral activity against CCR5 tropic HIV1 BaL infected in human PHA-stimulated PBMC assessed as inhibition of viral replication by measuring reduction in p24 antigen production preincubated with cells for 30 mins followed by viral infection measured on day 10 post infection in presence of IL-2 by ELISA; type: functional; settings: Human immunodeficiency virus 1, BaL
Procedure, shortened: (§5)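 PBMCs stimulated with 2 μg/mL PHA for 3 days at 37 °C, then 5 × 10^5 cells/ml preincubated 30 min at 37 °C with serial compound dilutions plus 2 ng/mL IL-2. Infected with 1500 pg/well HIV-1 BaL or 500 pg/well other isolates. IL-2 re-added on days 3 and 6. Supernatant p24 Ag measured by ELISA at day 10. EC50 is 50% inhibition of replication.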

Human alphaherpesvirus 3 [15] = test: Antiviral activity against thymidine kinase deficient Varicella-Zoster virus 07-1 infected in HEL cells assessed as inhibition of plaque formation; type: functional, cell-based; settings: Human alphaherpesvirus 3, 07-1, HEL; procedure, shortened: as §3
[16] = Selectivity index, ratio of CC50 for human PHA-stimulated PBMC to IC50 for CXCR4-tropic HIV-1 NL4-3 infected in human PHA-stimulated PBMC
Human alphaherpesvirus 3 [17] = test: Antiviral activity against thymidine kinase expressing Varicella-Zoster virus Oka strain assessed as inhibition of plaque formation; type: functional; settings: Human alphaherpesvirus 3, strain Oka vaccine; procedure, shortened: as §3
[18] = Selectivity index, ratio of CC50 for human PHA-stimulated PBMCs to IC50 for CCR5 tropic HIV1 BaL infected in human PHA-stimulated PBMC
[19] = Selectivity index, ratio of CC50 for human HEL cells to EC50 for HCMV AD-169 strain; procedure, shortened: as §3
[20] = tested on: Human immunodeficiency virus 1; test: Antiviral activity against CCR5 tropic HIV1 BaL infected in human TZM-bl cells assessed as inhibition of virus-induced cytopathic effect preincubated with cells for 30 mins followed by viral infection measured after 48 hrs in presence of p-24 HIV-1 Ag by luciferase reporter gene assay; type: functional, cell-based; settings: Human immunodeficiency virus 1, BaL; procedure, shortened: as §2
[21] = Half life in human plasma at 1 uM by HPLC-MS/MS method; type: ADME, cell-free
Procedure, shortened: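 Human plasma preincubated 10 min with pH 7.4 phosphate buffer at 37 °C. Compound added at final 1 μM and sampled at 0, 0.5, 1, 1.5 and 2 h into acetonitrile. Centrifuged and analysed by HPLC-MS/MS. t1/2 is the mean of two experiments.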

Hepatitis B virus = test: Antiviral activity against HBV ayw1 infected in human HepG2(2.2.15) cells assessed as reduction in viral replication by measuring extracellular viral DNA copy number after 6 days by real-time qPCR method; type: functional, cell-based; settings: ayw1, HepG2 2.2.15, 144 h
Procedure, shortened: (§6)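 HepG2.2.15 cells (two copies of HBV ayw1 genome), 1.5 × 10^4/well in DMEM with 2% FBS and 380 μg/mL G418. After 16–24 h, compound added in triplicate, medium with compound renewed at day 3. Supernatant collected at day 6, Pronase-treated, and extracellular HBV DNA measured by TaqMan qPCR (precore/core) against an HBV DNA standard curve. EC50/EC90 derived; CC50 by MTS uptake.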

Human betaherpesvirus 5 [22] = test: Antiviral activity against HCMV Davis strain infected in HEL cells assessed as inhibition of virus-induced cytopathic effect; type: functional, cell-based; settings: Human betaherpesvirus 5, Davis; procedure, shortened: as §3
[23] = Cytotoxic activity against HEL cells assessed as alteration of cell morphology after 3 days by microscopic method; type: cell-based; settings: human
Procedure, shortened: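 HEL cells with compound; MCC is the lowest concentration giving microscopically detectable alteration of cell morphology.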

[24] = Cytotoxicity against human TZM-bl cells assessed as cell viability by tetrazolium dye assay; type: cell-based
[25] = tested on: Human immunodeficiency virus 1; test: as §4, with “CXCR4-tropic HIV-1 NL4-3” for “CCR5 tropic HIV1 BaL”; type: functional; settings: Human immunodeficiency virus 1, NL4-3; procedure, shortened: as §5
[26] = Selectivity index, ratio of CC50 for human TZM-bl cells to EC50 for CXCR4-tropic HIV-1 NL4-3 infected in human TZM-bl cells; type: toxicity, cell-based; settings: read-out: Ratio CC50/EC50
[27] = Selectivity index, ratio of CC50 for HepG2.2.15 cells to EC50 for HBV ayw1 infected in human HepG2(2.2.15) cells assessed as reduction in viral replication by measuring extracellular viral DNA copy; procedure, shortened: as §6
[28] = Cytotoxic activity against HEL cells assessed as reduction in cell proliferation after 3 days by coulter counting method; type: cell-based; settings: human
Procedure, shortened: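 HEL cells seeded at 5 × 10^3/well, grown 24 h, then given compound for 3 days at 37 °C. Cell number counted by Coulter counter. CC50 is 50% reduction of proliferation relative to untreated controls, read from graphic plots.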

Structure (SMILES)	EC50 [1] [nM]	EC50 [2] [nM]	selectivity ratio [3]	EC50 [5] [nM]	EC50 (Human betaherpesvirus 5 [6]) [nM]	CC50 [10] [nM]	CC50 [12] [nM]	Ratio CC50/EC50 [13]	IC50 [14] [nM]	EC50 (Human alphaherpesvirus 3 [15]) [nM]	Ratio CC50/IC50 [16]	EC50 (Human alphaherpesvirus 3 [17]) [nM]	Ratio CC50/IC50 [18]	Ratio CC50/EC50 [19]	EC50 [20] [nM]	EC50 (Hepatitis B virus) [nM]	EC90 (Hepatitis B virus) [nM]	EC50 (Human betaherpesvirus 5 [22]) [nM]	MCC at 72 h [23] [µM]	CC50 [24] [nM]	also measured
Nc1nc(N)c2ncn(C[C@H](CF)OCP(=O)(O)O)c2n1	4600	4300	–	–	–	–	–	–	–	–	–	–	–	–	–	–	–	–	–	–	–
Nc1nc2c(ncn2CC(CF)OCP(=O)(O)O)c(=O)[nH]1 (centres undefined)	5000	5000	–	–	–	–	–	–	–	–	–	–	–	–	–	–	–	–	–	–	–
CCCCCOC(=O)C[C@H](NP(=O)(CO[C@@H](CF)Cn1cnc2c(=O)[nH]c(N)nc21)Oc1ccccc1)C(=O)OCCCCC (some centres undefined)	–	–	> 1670	73	4430	9310	> 100000	<10	170	110	466	890	55	<10	60	20	620	1980	153	> 100000	EC50 [4]: 80 nM; Ratio EC50 [7]: 8; CC50 at 144 h [8]: > 1000 nM; half-life at 0.1 µM [9]: 2 min; EC50 [11]: 10 nM; half-life at 1 µM [21]: 73 min; IC50 [25]: 20 nM; selectivity ratio [26]: > 1370; Ratio CC50/EC50 [27]: >5000; CC50 at 72 h [28]: 10200 nM
CCCCCOC(=O)C[C@H](NP(=O)(CO[C@H](CF)Cn1cnc2c(=O)[nH]c(N)nc21)Oc1ccccc1)C(=O)OCCCCC (some centres undefined)	–	–	> 455	160	5940	11200	> 100000	<10	130	79	374	590	86	<10	220	130	2860	3050	153	> 100000	IC50 [25]: 30 nM; selectivity ratio [26]: > 625; Ratio CC50/EC50 [27]: >769; CC50 at 72 h [28]: 27800 nM
